This note sets out measurements from ChEMBL document CHEMBL5034016 (J Med Chem, 2021).

The nature of data set [1]: Selectivity index, ratio of CC50 for human RD cells to EC50 for antiviral activity against Enterovirus A71 infected in human RD cells. Format: toxicity, cell-based. As to conditions: read-out: Ratio CC50/EC50.
The subject of data set [2] is Human immunodeficiency virus 1. Description: Inhibition of HIV-1 gp120 interaction with human CD4 assessed as inhibition of viral entry at 156 to […] by SPR analysis. As to conditions: dose lower […], dose upper […]. (Surface plasmon resonance follows binding to a sensor surface in real time, without labels.)
Data set [3] can be described thus: Inhibition of human mAb clone 2G12 binding to HIV1 gp120 expressed in human MT4 cells by flow cytometry analysis. Format: cell-based, Human immunodeficiency virus 1.
Data set [4] can be described thus: Inhibition of human mAb clone 447-52D binding to HIV1 gp120 expressed in human MT4 cells by flow cytometry analysis. It is filed as cell-based, Human immunodeficiency virus 1. Background: In flow cytometry, cells or beads pass a laser one at a time.
A short description of data set [5]: Inhibition of mouse mAb clone 9284 binding to HIV1 gp120 expressed in human MT4 cells by flow cytometry analysis. It is filed as cell-based, Human immunodeficiency virus 1.
Data set [6] in a line: Inhibition of mouse mAb clone 9305 binding to HIV1 gp120 expressed in human MT4 cells by flow cytometry analysis. Format: cell-based, Human immunodeficiency virus 1.
In another data set the test system is Enterovirus A71. Description: Antiviral activity against Enterovirus A71 BrCr infected in human RD cells assessed as reduction in virus-induced cytopathic effect incubated for 3 days by MTS/PMS assay. It is filed as functional, organism-based. As to conditions: Enterovirus A, 72 h.
Data set [7] is described as follows: Cytotoxicity against human RD cells assessed as reduction in cell viability measured after 3 days by MTS/PMS assay. It is filed as cell-based. Conditions: time 3 day. In outline: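 Uninfected RD cells were treated with serial compound dilutions in the same 3-day setup as the antiviral assay. […] Multiple dose–response curves (>2) from >1 independent experiments.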

The test system of data set [8] is Human immunodeficiency virus 1. Description: Anti-HIV activity against HIV-1 NL4.3 infected in human MT4 cells assessed as reduction in virus-indued cytopathic effect preincubated with cells for 30 mins followed by viral infection and measured after 5 days by MTS assay. It is filed as functional, organism-based. Conditions: Human immunodeficiency virus 1, NL4.3, MT4. In outline: (§1)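 MT-4 cells (1×10^6 cells/mL) were preincubated with compound for 30 min at 37 °C, then infected with cell-line-adapted NL4.3 or ROD dosed by TCID50 of the stock. After 5 days, CPE was scored microscopically and EC50 calculated from MTS/PES reduction (A490). Mean ± SD of at least three independent experiments.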

For data set [9], the system named is Human immunodeficiency virus 2. Briefly: Anti-HIV activity against HIV-2 ROD infected in human MT4 cells assessed as reduction in virus-indued cytopathic effect preincubated with cells for 30 mins followed by viral infection and measured after 5 days by MTS assay. Format: functional, organism-based. As to conditions: Human immunodeficiency virus 2, ROD. In outline:
as §1
(In general: Cytopathic effects are the visible damage that an infection or toxin causes in cultured cells.)

Data set [10] in a line: Cytotoxicity against human MT4 cells assessed as reduction in cell viability measured after 5 days by MTS/PES assay. It is filed as cell-based. As to conditions: time 5 day. In outline: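 Uninfected MT-4 cells were exposed to compound for 5 days. Viability was read by MTS/PES (A490, formazan proportional to living cells). […] Mean ± SD of at least three independent experiments.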

Data set [11] deals with Human immunodeficiency virus 1. Briefly: Anti-HIV activity against HIV-1 NL4.3 infected in PHA-stimulated human PBMC expressing CXCR-4 assessed as inhibition of virus-indued cytopathogenic effect measured after 10 days by ELISA. Format: functional, organism-based. As to conditions: Human immunodeficiency virus 1, NL4.3, PBMC, 240 h.
The test system of data set [12] is Human immunodeficiency virus 1. Briefly: Anti-HIV activity against HIV-1 Ba-L infected in PHA-stimulated PBMC expressing CCR5 assessed as inhibition of virus-indued cytopathogenic effect measured after 10 days by ELISA. It is filed as functional, organism-based. Conditions: Human immunodeficiency virus 1, Ba-L, 240 h.
Data set [13] concerns Enterovirus. Briefly: Antiviral activity against Enterovirus A71 harbouring VP1 S184T mutant infected in human RD cells assessed as reduction in virus induced cytopathic effect incubated for 3 days by MTS/PMS assay. It is filed as functional, organism-based.
In data set [14] the test system is Enterovirus. Briefly: Antiviral activity against Enterovirus A71 harbouring VP1 P246S mutant infected in human RD cells assessed as reduction in virus induced cytopathic effect incubated for 3 days by MTS/PMS assay. Format: functional, organism-based.
Data set [15] concerns Enterovirus. Description: Antiviral activity against Enterovirus A71 harbouring VP1 S184T/P246S double mutant infected in human RD cells assessed as reduction in virus induced cytopathic effect incubated for 3 days by MTS/PMS assay. It is filed as functional, organism-based.

Structures are written as SMILES. Some results are limits rather than exact numbers.

`O=C(CCC(CCC(=O)NC(Cc1c[nH]c2c(-c3cc(C(=O)O)cc(C(=O)O)c3)cccc12)C(=O)O)(CCC(=O)NC(Cc1c[nH]c2c(-c3cc(C(=O)O)cc(C(=O)O)c3)cccc12)C(=O)O)[N+](=O)[O-])NC(Cc1c[nH]c2c(-c3cc(C(=O)O)cc(C(=O)O)c3)cccc12)C(=O)O` (configuration not stated): the selectivity ratio in data set [1] turned out to be 63.

Turning to `O=C(CCOCC(COCCC(=O)NC(Cc1c[nH]c2c(-c3ccc(C(=O)O)cc3)cccc12)C(=O)O)(COCCC(=O)NC(Cc1c[nH]c2c(-c3ccc(C(=O)O)cc3)cccc12)C(=O)O)COCCC(=O)NC(Cc1c[nH]c2c(-c3ccc(C(=O)O)cc3)cccc12)C(=O)O)NC(Cc1c[nH]c2c(-c3ccc(C(=O)O)cc3)cccc12)C(=O)O` (configuration not stated), the selectivity ratio in data set [1] turned out to be 60.

Consider `O=C(CCOCC(COCCC(=O)NC(Cc1c(-c2ccc(C(=O)O)cc2)[nH]c2c(-c3ccc(C(=O)O)cc3)cccc12)C(=O)O)(COCCC(=O)NC(Cc1c(-c2ccc(C(=O)O)cc2)[nH]c2c(-c3ccc(C(=O)O)cc3)cccc12)C(=O)O)COCCC(=O)NC(Cc1c(-c2ccc(C(=O)O)cc2)[nH]c2c(-c3ccc(C(=O)O)cc3)cccc12)C(=O)O)NC(Cc1c(-c2ccc(C(=O)O)cc2)[nH]c2c(-c3ccc(C(=O)O)cc3)cccc12)C(=O)O` (configuration not stated), for which the selectivity ratio in data set [1] turned out to be 667.

What is called inhibition is the percentage by which the read-out fell short of the control. By IC50 is commonly meant the concentration at which inhibition is half-maximal. As for `O=C(CCOCC(COCCC(=O)NC(Cc1c(-c2cc(C(=O)O)cc(C(=O)O)c2)[nH]c2ccccc12)C(=O)O)(COCCC(=O)NC(Cc1c(-c2cc(C(=O)O)cc(C(=O)O)c2)[nH]c2ccccc12)C(=O)O)COCCC(=O)NC(Cc1c(-c2cc(C(=O)O)cc(C(=O)O)c2)[nH]c2ccccc12)C(=O)O)NC(Cc1c(-c2cc(C(=O)O)cc(C(=O)O)c2)[nH]c2ccccc12)C(=O)O` (configuration not stated), the inhibition in data set [2] amounted to 50%. Besides, the IC50 in [3], in [4], in [5] and in data set [6] was above 100 µM throughout.

Usually EC50 stands for the concentration that produces a half-maximal response. For orientation: CC50 means the concentration at which the toxic effect on the cells reaches its halfway point. With `O=C(CCC(CCC(=O)NC(Cc1c(-c2cc(C(=O)O)cc(C(=O)O)c2)[nH]c2c(-c3cc(C(=O)O)cc(C(=O)O)c3)cccc12)C(=O)O)(CCC(=O)NC(Cc1c(-c2cc(C(=O)O)cc(C(=O)O)c2)[nH]c2c(-c3cc(C(=O)O)cc(C(=O)O)c3)cccc12)C(=O)O)[N+](=O)[O-])NC(Cc1c(-c2cc(C(=O)O)cc(C(=O)O)c2)[nH]c2c(-c3cc(C(=O)O)cc(C(=O)O)c3)cccc12)C(=O)O` (configuration not stated), the values for the EC50 (in the data set on Enterovirus A71; in data set [8]; in [9]) were 0.2 µM, 0.04 µM and 0.07 µM, respectively. Also, the cytotoxic concentration (CC50) at 72 h in [7] is above 100 µM. The selectivity ratio in data set [1] is 526. For the same compound, the 50% cytotoxic concentration (CC50) at 120 h in data set [10] is above 100 µM.

In the case of `Cc1nnc(C(C)C)n1[C@H]1C[C@H]2CC[C@@H](C1)N2CC[C@H](NC(=O)C1CCC(F)(F)CC1)c1ccccc1` [MARAVIROC], the EC50 in [11] was above 1 µM; in data set [12], 0.00448 µM.

As to `O=C(CCC(CCC(=O)NC(Cc1c[nH]c2c(-c3cccc(C(=O)O)c3)cccc12)C(=O)O)(CCC(=O)NC(Cc1c[nH]c2c(-c3cccc(C(=O)O)c3)cccc12)C(=O)O)[N+](=O)[O-])NC(Cc1c[nH]c2c(-c3cccc(C(=O)O)c3)cccc12)C(=O)O` (configuration not stated), the selectivity ratio in [1] came to 1.

With `O=C(CCC(CCC(=O)NC(Cc1c(-c2cc(C(=O)O)cc(C(=O)O)c2)[nH]c2ccccc12)C(=O)O)(CCC(=O)NC(Cc1c(-c2cc(C(=O)O)cc(C(=O)O)c2)[nH]c2ccccc12)C(=O)O)[N+](=O)[O-])NC(Cc1c(-c2cc(C(=O)O)cc(C(=O)O)c2)[nH]c2ccccc12)C(=O)O` (configuration not stated), the selectivity ratio in data set [1] stood at 203.

With `O=C(CCOCC(COCCC(=O)NC(Cc1c[nH]c2c(-c3cc(C(=O)O)cc(C(=O)O)c3)cccc12)C(=O)O)(COCCC(=O)NC(Cc1c[nH]c2c(-c3cc(C(=O)O)cc(C(=O)O)c3)cccc12)C(=O)O)COCCC(=O)NC(Cc1c[nH]c2c(-c3cc(C(=O)O)cc(C(=O)O)c3)cccc12)C(=O)O)NC(Cc1c[nH]c2c(-c3cc(C(=O)O)cc(C(=O)O)c3)cccc12)C(=O)O` (configuration not stated), in [1], the selectivity ratio is 157.

As to `O=C(CCC(CCC(=O)N[C@H](Cc1c[nH]c2ccccc12)C(=O)O)(CCC(=O)N[C@H](Cc1c[nH]c2ccccc12)C(=O)O)NC(=O)CCOCC(COCCC(=O)NC(CCC(=O)N[C@H](Cc1c[nH]c2ccccc12)C(=O)O)(CCC(=O)N[C@H](Cc1c[nH]c2ccccc12)C(=O)O)CCC(=O)N[C@H](Cc1c[nH]c2ccccc12)C(=O)O)(COCCC(=O)NC(CCC(=O)N[C@H](Cc1c[nH]c2ccccc12)C(=O)O)(CCC(=O)N[C@H](Cc1c[nH]c2ccccc12)C(=O)O)CCC(=O)N[C@H](Cc1c[nH]c2ccccc12)C(=O)O)COCCC(=O)NC(CCC(=O)N[C@H](Cc1c[nH]c2ccccc12)C(=O)O)(CCC(=O)N[C@H](Cc1c[nH]c2ccccc12)C(=O)O)CCC(=O)N[C@H](Cc1c[nH]c2ccccc12)C(=O)O)N[C@H](Cc1c[nH]c2ccccc12)C(=O)O`, the EC50 in the data set with Enterovirus A71 amounted to 0.3 µM; in the data set on Enterovirus [13] it was 2 µM; in the data set with Enterovirus [14], 4.7 µM; with Enterovirus [15], 8.9 µM. In addition, the CC50 at 72 h in [7] stood at 24.9 µM.

`O=C(CCOCC(COCCC(=O)NC(Cc1c[nH]c2c(-c3cccc(C(=O)O)c3)cccc12)C(=O)O)(COCCC(=O)NC(Cc1c[nH]c2c(-c3cccc(C(=O)O)c3)cccc12)C(=O)O)COCCC(=O)NC(Cc1c[nH]c2c(-c3cccc(C(=O)O)c3)cccc12)C(=O)O)NC(Cc1c[nH]c2c(-c3cccc(C(=O)O)c3)cccc12)C(=O)O` (configuration not stated): the selectivity ratio in data set [1] was found to be 20.

For the compound `CCOC(=O)c1ccc(OCCC2CCN(c3ccc(C)nn3)CC2)cc1` [PIRODAVIR], in data set [1], the selectivity ratio worked out at 333.

On to `O=C(CCC(CCC(=O)NC(Cc1c[nH]c2c(-c3ccc(C(=O)O)cc3)cccc12)C(=O)O)(CCC(=O)NC(Cc1c[nH]c2c(-c3ccc(C(=O)O)cc3)cccc12)C(=O)O)[N+](=O)[O-])NC(Cc1c[nH]c2c(-c3ccc(C(=O)O)cc3)cccc12)C(=O)O` (configuration not stated), for which the half-maximal effective concentration (EC50) in the data set on Enterovirus A71 was found to be 61.6 µM; in data set [8], 12 µM; in data set [9], 49.7 µM. Besides, the CC50 at 72 h in data set [7] was above 61 µM. Further, the selectivity ratio in data set [1] is 1. For the same compound, the cytotoxic concentration (CC50) at 120 h in [10] is above 100 µM.
